{"data": "Measured values collected from several papers", "CDK3": "Cyclin-dependent kinase 3 (CDK3, Homo sapiens, UniProt Q00526)", "CDK3 with cyclin E": "Cyclin-dependent kinase 3, with cyclin E (CDK3, Homo sapiens, UniProt Q00526)", "note": "Protocols differ between the studies behind these lines."}
{"SMILES": "CN1CCN(C(=O)c2ccc(NC(=O)Nc3ccc(N(C)c4ccnc(Nc5ccc(CS(C)(=O)=O)cc5)n4)cc3)cc2)CC1", "target": "CDK3", "test": "binding, competition with immobilised ligand", "conditions": "1 µM", "measurement": "remaining binding", "value": "100%"}
{"SMILES": "C[C@]1(O)CCCN(c2nc(Nc3ccc(S(=O)(=O)N[C@H]4CC[C@H](CN5CCN(c6ccc(C7CCC(=O)NC7=O)cc6F)CC5)CC4)cc3F)ncc2C(F)(F)F)C1 (some centres unmarked)", "target": "CDK3", "test": "binding, competition with immobilised ligand", "conditions": "1 µM", "measurement": "remaining binding", "value": "74%"}
{"SMILES": "CC#CC(=O)N1CCC[C@H]1c1nc(-c2ccc(C(=O)Nc3ccccn3)cc2)c2c(N)nccn12", "target": "CDK3", "test": "enzyme activity, inhibitor", "conditions": "1 µM", "measurement": "inhibition", "value": "8%"}
{"SMILES": "C1=C/COCc2cc(ccc2OCCN2CCCC2)Nc2nccc(n2)-c2cccc(c2)COC/1", "target": "CDK3", "test": "cell-free assay", "conditions": "0.1 µM", "measurement": "remaining signal", "value": "100%"}
{"SMILES": "Cc1ccc(NC(=O)c2ccnc(C(F)(F)F)c2)cc1-c1cc(OCCO)nc(N2CCOCC2)c1", "target": "CDK3", "test": "binding, competition with immobilised ligand", "conditions": "1 µM", "measurement": "remaining binding", "value": "89%"}
{"SMILES": "C=CC(=O)N1CCC([C@@H]2CCNc3c(C(N)=O)c(-c4ccc(Oc5ccccc5)cc4)nn32)CC1", "target": "CDK3", "test": "enzyme activity, inhibitor", "conditions": "1 µM", "measurement": "inhibition", "value": "8%"}
{"SMILES": "COc1ccc2oc(-c3ccc4nc(N)oc4c3)c/c(=N\\c3ccccc3NC(=O)CCN)c2c1", "target": "CDK3 with cyclin E", "test": "binding", "conditions": "1 µM", "measurement": "remaining binding", "value": "108%"}
{"SMILES": "C[C@]1(O)CCCN(c2nc(Nc3ccc(S(=O)(=O)N[C@H]4CC[C@H](CN5CCN(c6ccc(C7CCC(=O)NC7=O)cc6F)CC5)CC4)cc3Cl)ncc2C(F)(F)F)C1 (some centres unmarked)", "target": "CDK3", "test": "binding, competition with immobilised ligand", "conditions": "1 µM", "measurement": "remaining binding", "value": "69%"}
{"SMILES": "CCCCC(=O)Nc1ccc(-c2ccc3ncn(CCC)c(=O)c3c2)cn1", "target": "CDK3", "test": "binding, competition with immobilised ligand", "conditions": "0.5 µM", "measurement": "remaining binding", "value": "93%"}
{"SMILES": "N#Cc1ccc(NC(=O)Nc2ccccc2)cc1", "target": "CDK3", "test": "cell-free assay, competition with immobilised ligand", "conditions": "25 µM", "measurement": "remaining binding", "value": "98%"}
{"SMILES": "CC(C)S(=O)(=O)c1ccc2nccc(Nc3ccc4sc(C5CCCC5)nc4c3)c2c1", "target": "CDK3 with cyclin E", "test": "enzyme activity, inhibitor", "conditions": "1 µM", "measurement": "activity vs control", "value": "96.5%"}
